As a reminder, the apparent Kd is a dissociation constant that holds for the conditions of the assay.

This data set relates to MS2 coat protein. As to the kind of experiment: apparent Kd, MS2 coat protein; higher = weaker binding; RNA-MaP array; FMN 200 µM where present. The method, boiled down: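 The titrant was SNAP-549-labelled MS2 coat protein, run from 0.7 or 1.5 nM in doubling steps to 3 µM. It was applied to designs transcribed by stalled E. coli RNA polymerase on Illumina sequencing-chip clusters, without ligand first and then with constant ligand, in 100 mM Tris-HCl pH 7.5, 80 mM KCl, 4 mM MgCl2, BSA, DTT, yeast tRNA and Tween-20. The apparent Kd is the median of filtered per-cluster binding-curve fits, with green signal normalised to red-channel RNA signal and control-cluster median Fmax.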

The mark [1] stands for this setting: designed as: OFF switch for flavin mononucleotide, no ligand.
The mark [2] stands for this setting: ligand present: flavin mononucleotide, designed as: OFF switch for flavin mononucleotide.
[3] abbreviates: designed as: ON switch for flavin mononucleotide, no ligand.
Setting [4] is: ligand present: flavin mononucleotide, designed as: ON switch for flavin mononucleotide.

Take “UGACUUAUAUAGAAGGGUAUGUGGGAAUUACAUGAGGAUCACCCAUGUUUUAUAGGAUAUGUAUAUAGUUUUUAAUCAAGUUUA”: the “apparent Kd” value under setting [1] was determined as 46.3 nM and the “apparent Kd” value under setting [2] was found to be 37.7 nM.
“UUGCCUCAGAACAUGAGGAUCACCCAUGUGCUGCGGGCAACGUAGGAUAUGAUGGUGUGACACCAUCAGAAGGAUGAUGGUACC”: the “apparent Kd” value was found to be 5.97 nM under setting [3] and 5.81 nM under setting [4].
For the sequence “GGCUGACAUGUAGGAUAUCUGCACGUGUAGUGCAGAGAAGGACAUGAGGAUCACCCAUGUAUAGCGACUUCGGUCGCAACAGCC”, the “apparent Kd” value worked out at 49.2 nM under setting [1] and 159 nM under setting [2].
As to “UAUAUAUAGUAAGGAUAUGUAAUUCUUUUAUAAACAGAAGGUACUGACAUGAGGAUCACCCAUGUUUUAGUGUGGGCAUGUAGA”, the “apparent Kd” value by setting is: under setting [1], 66.3 nM; under setting [2], 81.9 nM.
Regarding “UGGGACGUCGUAGGAUAUGUAGGAUAUUCCUACAUGAGGAUCACCCAUGUUGACAUGGAAGAAGGACAGAAGGACGAUGUCCAU”, the “apparent Kd” value runs as follows: under setting [3], 211 nM; under setting [4], 4.78 nM.
As to “CGUGGACAUGAGGAUCACCCAUGUGAGGAUAUCGGCUGGUACGUGUUGGCUGGCAUCUCGAGAAGGCACAUAGU”, the “apparent Kd” value runs as follows: under setting [1], 43.8 nM; under setting [2], 80.4 nM.
The like results for “ACGUCGAGCCAGAAGGCAACAUGAGGAUCACCCAUGUAGUCCGGCUCGUGUUGAGGAUAUGGCACCCACGCGGAAGGCGCAGGU” were, in that order, 5.54 nM and 7.19 nM.
For “CACAGGGAUUCAGGAUAUAUUAGCCGAGGCCGCGUAGAAGGGAAAUCCUGACAUGAGGAUCACCCAUGUCGACCCGCCUUCCAU”, the “apparent Kd” value was 48.6 nM under setting [3] and 48.5 nM under setting [4].
On to “UAUAUAUAGUAAGGAUAUGUAUUUAUUUGAUAAACAGAAGGUACUGACAUGAGGAUCACCCAUGUUUUAGUGUGGGCAUGUAGA”, for which the “apparent Kd” value under setting [1] came to 81.6 nM and the “apparent Kd” value under setting [2] was determined as 131 nM.
For the sequence “UAGAGCGCUUGAGGAUAUCGCUUUGUGAUGGUACUCAUGCUUGUUACAUGAGGAUCACCCAUGUGCGAGAAGGCAGGCCGUUAG”, the “apparent Kd” value by setting is: under setting [1], 59.3 nM; under setting [2], 12.6 nM.
The like results for “UUUGUGUAAGGAUAUCACUACCGGGUCCGGACGCCCGCAGAUGAGAAGGUACAUGAGGAUCACCCAUGUCCCUA” were, in that order, 19.7 nM and 26.4 nM.
Take “GUCCUCUUGACAUGAGGAUCACCCAUGUAUUAUUUGUUAACUGAGGAUAUACUCUUAUUUUUUAUGUAGAAGGCAGAUUUGUUC”: the “apparent Kd” value is, setting by setting: under setting [1], 40.9 nM; under setting [2], 52.5 nM.
Consider “GUCGUUGUCUGGUCGAGGAUAGGGCAGGAUAUACAUGAGGAUCACCCAUGUGAAGCGCGAAGGAGGUAGAAGGGCCCACGUCAU”, for which the “apparent Kd” value is, setting by setting: under setting [1], 14.7 nM; under setting [2], 14.8 nM.
As to “UUACAGUGCGGGUAGGAUAUGUAGGGUGGUACAUGAGGAUCACCCAUGUAUCCACCCUUCGACCGGCAGAAGGGCCUGUCACUAC”, the “apparent Kd” value is 17.1 nM under setting [3] and 20.5 nM under setting [4].
“UUUUUGUGAGGAUAUCAGUAGUAAAAAAAUAAAAUUACUACUGAGAAGGCACAUGAGGAUCACCCAUGUUUUUU”: the “apparent Kd” value came to 41.7 nM under setting [1] and 96.5 nM under setting [2].
The like results for “CUUAUGUGAGGAUAUCAGUAGUGAUACGAUAGUAUUACUGCUGAGAAGGUACAUGAGGAUCACCCAUGUUCCUC” were, in that order, 17.1 nM and 20.4 nM.
For the sequence “ACAUACAUUCGAGGAUAUCAGUGAACAUAUUAUUGAGAAGGCGAUAUUAUUUUUAAUCUUAUUUACAUGAGGAUCACCCAUGUU”, the “apparent Kd” value was 22.6 nM under setting [3] and 19.6 nM under setting [4].
In the case of “GUGCUUGUCGGAGGAUAUGGUUACAUGAGGAUCACCCAUGUUAUGCUUGGUUACUUGUUUAGUUUCCAGAAGGUCGAUUGGUUG”, the “apparent Kd” value runs as follows: under setting [1], 69.6 nM; under setting [2], 132 nM.
The like results for “AAUAAUGAUAAGGAUAUCACUAGCCUCGGCUAGUGAGAAGGUAUCACAUGAGGAUCACCCAUGUGUUCCAAUAA” were, in that order, 16.1 nM and 40.3 nM.
On the same counts, the results for “CUUUUGGCAGGAUAUGCUUUUUUUGACAUGAGGAUCACCCAUGUGAUGCAGUUUGGGUUUGCAGAAGGGCCUGAGU” are 98.1 nM and 131 nM.
The like results for “UAUAUGUGAGGAUAUCAGGUGUGCUAGCGUACUGGUACAUCUGAGAAGGCACAUGAGGAUCACCCAUGUUUCUU” were, in that order, 26.3 nM and 88 nM.
For “UUUCAGUUCACAUGAGGAUCACCCAUGUCGGUUCGCCCGGACAGAAGGCACCCAUGACAAUGCGGUGAGGAUAUGUCAACAAGG”, the “apparent Kd” value under setting [3] was determined as 143 nM and the “apparent Kd” value under setting [4] is 19.1 nM.
For the sequence “GCACUUAGAGAUUUACCGUUACUAACAUGAGGAUCACCCAUGUAGGAUAUGCUAAUAGUAUUGAAGCAGAAGGACACUAAGUGC”, the “apparent Kd” value by setting is: under setting [1], 5 nM; under setting [2], 5.18 nM.
“GCUGCAUAUGAGAAGGCGAUCAUGAAACAUGAUCGAGGAUAUCAUGUUUACAUGAGGAUCACCCAUGUAUGGGUAUAAUGCAGC”: the “apparent Kd” value under setting [3] is 492 nM and the “apparent Kd” value under setting [4] stood at 14 nM.
